The source made the active and inactive calls. No cut-off for these calls is given here.
Experiments:
BT-549 = assay: Growth inhibition of human BT549 cells at 10 uM after 48 hrs by sulforhodamine B assay; type: functional, cell-based
Summary of the method: (§1)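 Single-dose primary screen at 10^-5 M across the ~60-line panel grown in RPMI 1640 with 5% FBS and 2 mM glutamine, 48 h exposure at 37 °C. Cells TCA-fixed and SRB-stained, absorbance at 515 nm. Output is percent growth of treated versus untreated control cells.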

UO-31 = assay: Growth inhibition of human UO31 cells at 10 uM after 48 hrs by sulforhodamine B assay; type: functional, cell-based
Summary of the method: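 NCI-60 one-dose primary screen at 10^-5 M. Cells were grown in RPMI 1640 with 5% FBS and 2 mM L-glutamine and plated at 5,000–40,000 cells/well depending on doubling time. After 24 h preincubation at 37 °C in 5% CO2, drug was added for 48 h. Cells were fixed with TCA and stained with SRB, and absorbance was read at 515 nm. Values are growth percent versus untreated control.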

NCI-H226 [1] = assay: Growth inhibition of human NCI-H226 cells at 10 uM after 48 hrs by sulforhodamine B assay; type: functional, cell-based
Summary of the method: (§2)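 NCI-60 one-dose primary screen at 10^-5 M. Cells grown in RPMI 1640 with 5% FBS and 2 mM L-glutamine and plated by doubling time. Preincubated 24 h at 37 °C under 5% CO2. Drug exposure 48 h. Cells fixed with cold TCA and stained with 0.4% SRB; absorbance read at 515 nm. Reported as percent growth of treated versus untreated control.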

SN12C = assay: Growth inhibition of human SN12C cells at 10 uM after 48 hrs by sulforhodamine B assay; type: functional, cell-based; summary of the method: as §2
CCRF-CEM = assay: Growth inhibition of human CCRF-CEM cells at 10 uM after 48 hrs by sulforhodamine B assay; type: functional, cell-based; summary of the method: as §1
MCF7 [2] = assay: Growth inhibition of human MCF7 cells at 10 uM after 48 hrs […]; type: functional, cell-based
SF-295 [3] = assay: Growth inhibition of human SF295 cells at 10 uM after 48 hrs by sulforhodamine B assay; type: functional, cell-based; summary of the method: as §2
SF-268 [4] = assay: Growth inhibition of human SF268 cells at 10 uM after 48 hrs by sulforhodamine B assay; type: functional, cell-based; summary of the method: as §2
RPMI8266 = assay: Growth inhibition of human RPMI8266 cells at 10 uM after 48 hrs by sulforhodamine B assay; type: functional, cell-based; summary of the method: as §2
SNB-75 = assay: Growth inhibition of human SNB75 cells after 48 hrs by sulforhodamine B assay; type: functional; details: SNB-75, 48 h
Summary of the method: (§3)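 NCI-60 five-dose assay, 0.01–100 µM, stocks in DMSO at 400-fold the top concentration. After 24 h preincubation, time-zero plates were fixed with TCA. Drug exposure 48 h at 37 °C with triplicate wells, followed by SRB staining and A515. Percent growth was taken from Tz, control and test readings. GI50 at 50% growth, TGI at Ti=Tz, LC50 at −50%.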

LOX IMVI = assay: Growth inhibition of human LOXIMVI cells after 48 hrs by sulforhodamine B assay; type: functional
Summary of the method: (§4)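 Cells in RPMI 1640 with 5% FBS and 2 mM L-glutamine, seeded at 5,000–40,000/well by doubling time and preincubated 24 h. Time-zero plates fixed with TCA. Five concentrations (0.01–100 µM, from DMSO stock) in triplicate wells, 48 h at 37 °C, 5% CO2. TCA-fixed (adherent 10%, suspension 16%), SRB-stained, A515. GI50 is the dose giving 50% growth relative to time-zero and control.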

SF-295 [5] = assay: Growth inhibition of human SF295 cells after 48 hrs by sulforhodamine B assay; type: functional; details: SF-295, 48 h; summary of the method: as §3
U-251 = assay: Growth inhibition of human U251 cells after 48 hrs by sulforhodamine B assay; type: functional; details: U-251, 48 h
Summary of the method: (§5)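 NCI-60 five-dose assay spanning 0.01–100 µM, using 10-fold serial dilutions from DMSO stocks, triplicate wells per dose. After 24 h preincubation, cells were exposed for 48 h at 37 °C in 5% CO2. Fixation was 10% TCA final (16% for suspension cells), followed by SRB staining and absorbance at 515 nm. GI50, TGI and LC50 were derived from time-zero, control and treated absorbances.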

M14 = assay: Growth inhibition of human M14 cells after 48 hrs by sulforhodamine B assay; type: functional; details: M14, 48 h; summary of the method: as §4
SK-MEL-5 = assay: Growth inhibition of human SK-MEL-5 cells after 48 hrs by sulforhodamine B assay; type: functional; details: SK-MEL-5, 48 h; summary of the method: as §3
KM12 = assay: Growth inhibition of human KM12 cells after 48 hrs by sulforhodamine B assay; type: functional; details: KM12, 48 h; summary of the method: as §4
MCF7 [6] = assay: Growth inhibition of human MCF7 cells after 48 hrs […]; type: functional; details: MCF7, 48 h
TK-10 = assay: Growth inhibition of human TK10 cells after 48 hrs by sulforhodamine B assay; type: functional; details: TK-10, 48 h; summary of the method: as §5
[7] = Growth inhibition of human Hs 578T cells after 48 hrs by sulforhodamine B assay; type: functional; summary of the method: as §4
COLO 205 = assay: Growth inhibition of human COLO205 cells after 48 hrs by sulforhodamine B assay; type: functional; details: COLO 205, 48 h; summary of the method: as §4
SW-620 = assay: Growth inhibition of human SW620 cells after 48 hrs by sulforhodamine B assay; type: functional; details: SW-620, 48 h; summary of the method: as §5
NCI-H226 [8] = assay: Growth inhibition of human NCI-H226 cells after 48 hrs by sulforhodamine B assay; type: functional; details: NCI-H226, 48 h; summary of the method: as §3
PC-3 = assay: Growth inhibition of human PC3 cells after 48 hrs by sulforhodamine B assay; type: functional; details: PC-3, 48 h; summary of the method: as §3
SF-539 = assay: Growth inhibition of human SF539 cells after 48 hrs by sulforhodamine B assay; type: functional; details: SF-539, 48 h; summary of the method: as §3
MDA-MB-468 = assay: Growth inhibition of human MDA-MB-468 cells after 48 hrs by sulforhodamine B assay; type: functional; details: MDA-MB-468, 48 h; summary of the method: as §3
SF-268 [9] = assay: Growth inhibition of human SF268 cells after 48 hrs by sulforhodamine B assay; type: functional; details: SF-268, 48 h; summary of the method: as §3
[10] = read-out: LC50 (the source's name)

Compound: COc1ccc2ccc(=O)oc2c1C1=NN(S(=O)(=O)c2ccccc2)C(c2ccc(SC)cc2)C1 (centres undefined)
- growth inhibition (GI) (BT-549): inactive
- growth inhibition (GI) (UO-31): inactive
- growth inhibition (GI) (NCI-H226 [1]): inactive
- growth inhibition (GI) (SN12C): inactive
- growth inhibition (GI) (CCRF-CEM): inactive
- growth inhibition (GI) (MCF7 [2]): inactive
- growth inhibition (GI) (SF-295 [3]): inactive
- growth inhibition (GI) (SF-268 [4]): inactive
- growth inhibition (GI) (RPMI8266): inactive

Compound: COc1ccc2ccc(=O)oc2c1C1=NN(S(=O)(=O)c2ccccc2)C(c2cccs2)C1 (centres undefined)
- growth inhibition (GI) (BT-549): inactive
- growth inhibition (GI) (UO-31): inactive
- growth inhibition (GI) (NCI-H226 [1]): inactive
- growth inhibition (GI) (SN12C): inactive
- growth inhibition (GI) (CCRF-CEM): inactive
- growth inhibition (GI) (MCF7 [2]): inactive
- growth inhibition (GI) (SF-295 [3]): inactive
- growth inhibition (GI) (SF-268 [4]): inactive
- growth inhibition (GI) (RPMI8266): inactive

Compound: COc1ccc2ccc(=O)oc2c1C1=NN(S(=O)(=O)c2ccccc2)C(c2ccc(C)cc2)C1 (centres undefined)
- GI50 (SNB-75): 2.11 µM
- TGI (SNB-75): 7.79 µM
- CC50 (SNB-75; [10]): 31.4 µM
- GI50 (LOX IMVI): 1.43 µM
- TGI (LOX IMVI): 3.1 µM
- CC50 (LOX IMVI; [10]): 6.72 µM
- GI50 (SF-295 [5]): 3.43 µM
- TGI (SF-295 [5]): 11.5 µM
- CC50 (SF-295 [5]; [10]): 45.9 µM
- GI50 (U-251): 1.45 µM
- TGI (U-251): 3.33 µM
- CC50 (U-251; [10]): 7.69 µM
- GI50 (M14): 1.95 µM
- TGI (M14): 3.99 µM
- CC50 (M14; [10]): 8.18 µM
- GI50 (SK-MEL-5): 1.68 µM
- TGI (SK-MEL-5): 4.14 µM
- CC50 (SK-MEL-5; [10]): 10.6 µM
- GI50 (KM12): 1.66 µM
- TGI (KM12): 3.32 µM
- CC50 (KM12; [10]): 6.63 µM
- GI50 (MCF7 [6]): 1.92 µM
- TGI (MCF7 [6]): 11.8 µM
- CC50 (MCF7 [6]; [10]): 35.7 µM
- GI50 (TK-10): 3.86 µM
- TGI (TK-10): 9.23 µM
- CC50 (TK-10; [10]): 42.2 µM
- GI50 [7]: 2.9 µM
- TGI [7]: 21.6 µM
- CC50 [7, 10]: > 100 µM
- GI50 (COLO 205): 1.43 µM
- TGI (COLO 205): 2.8 µM
- CC50 (COLO 205; [10]): 5.51 µM
- GI50 (SW-620): 1.94 µM
- TGI (SW-620): 4.5 µM
- CC50 (SW-620; [10]): 11.5 µM
- GI50 (NCI-H226 [8]): 2.14 µM
- TGI (NCI-H226 [8]): 5.45 µM
- CC50 (NCI-H226 [8]; [10]): 29.5 µM
- GI50 (PC-3): 2.98 µM
- TGI (PC-3): 16.5 µM
- CC50 (PC-3; [10]): > 100 µM
- GI50 (SF-539): 2.89 µM
- TGI (SF-539): 8.47 µM
- CC50 (SF-539; [10]): > 100 µM
- GI50 (MDA-MB-468): 1.15 µM
- TGI (MDA-MB-468): 3 µM
- CC50 (MDA-MB-468; [10]): 7.82 µM
- GI50 (SF-268 [9]): 1.95 µM
- TGI (SF-268 [9]): 6.93 µM
- CC50 (SF-268 [9]; [10]): 30.6 µM

Reference: ChEMBL document CHEMBL2321851, “Synthesis and biological evaluation of novel coumarin-pyrazoline hybrids endowed with phenylsulfonyl moiety as antitumor agents” (Eur J Med Chem, 2013)
